Assay results of several laboratories.
Compare with care: the assays were run in different laboratories.
Organism: Plasmodium falciparum
Observed: parasite growth

COc1cc(C=C(C(=O)/C=C/c2ccc(O)c(OC)c2)C(=O)/C=C/c2ccc(O)c(OC)c2)ccc1O — EC50 (K1; drug-resistant strain, blood stage): 18800 nM
N=C(CC(O)c1cc2c(F)cc(F)cc2c2cc(C(F)(F)F)ccc12)Nc1ccc(-c2ccc(F)cc2)cc1 (centres unmarked) — IC50 (ELISA; 3D7 DD2; blood stage): ~5 nM
CCN(CC)CCCC(C)Nc1ccnc2cc(Cl)ccc12 (centres unmarked) — IC50 (DD2; drug-resistant strain): 76.8 nM
c1cc([C@H]2CC[C@]3(CC2)OO[C@]2(O3)C3CC4CC(C3)CC2C4)ccc1OCCN1CCOCC1 — IC50 (W2; drug-resistant strain, blood stage): 11 nM
COc1cc(/C=C/C(=O)C(=Cc2ccccc2)C(=O)/C=C/c2ccc(O)c(OC)c2)ccc1O — EC50 (K1; drug-resistant strain, blood stage): 17100 nM
N=C(CC(O)c1cc2c(F)cc(F)cc2c2cc(C(F)(F)F)ccc12)Nc1cccc(F)c1 (centres unmarked) — IC50 (ELISA; 3D7 DD2; blood stage): ~2 nM
CCCCCCCCNC(C)C(O)c1ccc(SC(C)C)cc1 (centres unmarked) — IC50 (K1; drug-resistant strain, blood stage): 5.1 nM
CCN1CCN(Cc2ccc(Nc3nc4ccc(Oc5ccnc(NC(=O)C6CCN(C)CC6)c5)cc4n3C)cc2C(F)(F)F)CC1 — IC90 (flow cytometry; DD2; 72 h, blood stage): 166 nM
COc1cc(/C=C/c2cc(/C=C/c3ccc(O)c(OC)c3)n(-c3cccc([N+](=O)[O-])c3)n2)ccc1O — EC50 (K1; drug-resistant strain, blood stage): 16700 nM
C[C@@H]1CC[C@H]2[C@@H](C)C(=O)O[C@@H]3O[C@@]4(C)CC[C@@H]1[C@]32OO4 — IC50 (NF54; blood stage): 11.2 nM
COc1cc(/C=C/C(=O)C(=Cc2ccc([N+](=O)[O-])cc2)C(=O)/C=C/c2ccc(O)c(OC)c2)ccc1O — EC50 (K1; drug-resistant strain, blood stage): 9100 nM
N=C(CC(O)c1cc2c(F)cc(F)cc2c2cc(C(F)(F)F)ccc12)NCc1ccc(F)cc1 (centres unmarked) — IC50 (ELISA; 3D7 DD2; blood stage): > 100 nM
COc1cc(/C=C/c2cc(/C=C/c3ccc(O)c(OC)c3)n(-c3ccc(Cl)cc3Cl)n2)ccc1O — EC50 (K1; drug-resistant strain, blood stage): 25900 nM
N=C(N)N/N=C/c1c(Cl)cccc1Cl — IC50 (DD2; drug-resistant strain, blood stage): 1310 nM
N=C(CC(O)c1cc2c(F)cc(F)cc2c2cc(C(F)(F)F)ccc12)Nc1ccc(N2CCC(F)(F)CC2)cc1 (centres unmarked) — IC50 (ELISA; 3D7; 72 h, blood stage): 33.6 nM
COc1cc(/C=C2\CCC/C(=C\c3ccc(O)c(OC)c3)C2=O)ccc1O — EC50 (K1; drug-resistant strain, blood stage): 1300 nM
CC(=O)[C@@]1(O)[C@H](O)C[C@H]2[C@@H]3CCC4=CC(=O)CC[C@]4(C)[C@H]3CC[C@@]21C — IC50 (DD2; drug-resistant strain, blood stage): 617 nM
N=C(CC(O)c1cc2c(F)cc(F)cc2c2cc(C(F)(F)F)ccc12)Nc1cc(F)c(F)c(F)c1 (centres unmarked) — IC50 (ELISA; 3D7; 72 h, blood stage): 8.7 nM
CO[C@H]1/C=C/O[C@@]2(C)Oc3c(C)c(O)c4c(O)c(c(/C=N/N5CCN(C)CC5)c(O)c4c3C2=O)NC(=O)/C(C)=C\C=C\[C@H](C)[C@H](O)[C@@H](C)[C@@H](O)[C@@H](C)[C@H](OC(C)=O)[C@@H]1C — IC50 (K1; drug-resistant strain, blood stage): 33 nM
N=C(CC(O)c1cc2c(F)cc(F)cc2c2cc(C(F)(F)F)ccc12)Nc1ccc(Br)c(F)c1 (centres unmarked) — IC50 (ELISA; 3D7; 72 h, blood stage): 5.3 nM
